Source: PubChem BioAssay (The Scripps Research Institute Molecular Screening Center)
Sampled rows, rich in hits. Any-hit rate of the full collection: about 2.7%.
ASAP1 inh: inhibitors of human ASAP1 ArfGAP activity, primary screen, biochemical, fluorescence polarization; Arf-GAP with SH3 domain, ANK repeat and PH domain-containing protein 1 (Homo sapiens), …; ASAP1-stimulated ARF1 GTP hydrolysis, GDP FP detection; inhibition, % at 16.5 µM; 0.19% of 360,000 active; in the data active = inhibition above about 25%;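 also: 0% = vehicle with enzyme and substrate and 100% = no enzyme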
PAFAH2 FP inh: PAFAH2 enzyme inhibitors, primary screen, biochemical, fluorescence polarization, human; Platelet-activating factor acetylhydrolase 2, cytoplasmic (Homo sapiens), Q99487; recombinant PAFAH2, FP-rhodamine activity probe; inhibition, % at 3.39 µM; 0.99% of 340,000 active;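 active = inhibition above the mean over all tested compounds plus 3 SD, cut at about 30% in these data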;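 also: inhibitors block probe labeling of enzyme so polarization drops; 0% = enzyme with DMSO and 100% = wells lacking PAFAH2 protein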
ARFGAP1 inhibitor: inhibitors of rat ARFGAP1 GAP activity, primary screen, biochemical, fluorescence polarization, GDP tracer. ADP-ribosylation factor GTPase-activating protein 1 (Rattus norvegicus), Q62848. Arfgap1-stimulated ARF1 GTP hydrolysis, GDP FP detection. inhibition, % at 16.5 µM. 0.26% of 360,000 active. AID 651572, 2012;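 active = inhibition above a per-plate limit, mean inhibition of low control wells plus 3 SD, cut at about 25% in these data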;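 also: 0% = DMSO wells with enzyme and 100% = wells lacking Arfgap1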
Target sequence (Q62848 1-136 limits assumed): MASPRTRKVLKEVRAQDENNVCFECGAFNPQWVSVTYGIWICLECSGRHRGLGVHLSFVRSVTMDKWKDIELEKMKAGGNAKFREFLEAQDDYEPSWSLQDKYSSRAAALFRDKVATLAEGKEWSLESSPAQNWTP
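Repeats: one replicate per compound; assay system: rat Arfgap1 catalytic domain, aa 1-136; times: enzyme reaction 120 min at 25 °C after 20 min preincubation; detection: FP of antibody-bound GDP Alexa 633 tracer, ex 620/em 688 nm; benchmarks: high control wells lacking Arfgap1, low control full reaction with DMSO; reagent: human ARF1(Δ1-17)-GTP substrate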
PAFAH1B2 FP inh: PAFAH1B2 enzyme inhibitors, primary screen, biochemical, fluorescence polarization, human; Platelet-activating factor acetylhydrolase IB subunit alpha2 (Homo sapiens), P68402; recombinant PAFAH1B2, FP-rhodamine activity probe; inhibition, % at 3.39 µM; 1.2% of 340,000 active; AID 492953, 2010;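 active = inhibition above the mean of all tested compounds plus 3 SD, cut at about 24% in these data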;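 also: 0% = enzyme with DMSO and 100% = wells lacking PAFAH1B2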
pPAFAH FP inh: pPAFAH enzyme inhibitors, primary screen, biochemical, fluorescence polarization, human; Platelet-activating factor acetylhydrolase (Homo sapiens), Q13093; recombinant pPAFAH, FP-rhodamine probe fluorescence polarization; inhibition, % at 3.39 µM; 1.5% of 330,000 active; AID 463082, 2010;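 active = inhibition above the mean inhibition across the screen plus 3 SD, cut at about 25% in these data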;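 also: inhibitors block binding of the rhodamine activity-based probe so polarization drops; 0% = enzyme with DMSO and 100% = wells lacking pPAFAH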
Target sequence (Q13093 whole entry, looked up): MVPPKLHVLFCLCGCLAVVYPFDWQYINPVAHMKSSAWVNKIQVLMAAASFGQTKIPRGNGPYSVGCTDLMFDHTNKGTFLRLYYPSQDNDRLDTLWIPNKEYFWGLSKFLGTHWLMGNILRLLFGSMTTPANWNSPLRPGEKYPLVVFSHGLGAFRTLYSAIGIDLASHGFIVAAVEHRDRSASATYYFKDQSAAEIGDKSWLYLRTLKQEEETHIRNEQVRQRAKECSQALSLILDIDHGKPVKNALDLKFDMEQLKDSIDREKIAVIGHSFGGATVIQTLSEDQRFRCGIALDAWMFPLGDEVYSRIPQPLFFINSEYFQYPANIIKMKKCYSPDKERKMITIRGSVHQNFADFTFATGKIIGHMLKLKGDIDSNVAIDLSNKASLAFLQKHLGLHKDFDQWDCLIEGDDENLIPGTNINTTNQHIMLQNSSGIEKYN
PAFAH1B3 FP inh: PAFAH1B3 enzyme inhibitors, primary screen, biochemical, fluorescence polarization, human. AID 492972, 2010. 0.28% of 340,000 active. recombinant PAFAH1B3, FP-rhodamine probe. inhibition, % at 3.39 µM. Platelet-activating factor acetylhydrolase IB subunit alpha1 (Homo sapiens), Q15102;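 active = inhibition above the screen-wide average of all tested compounds plus 3 SD, cut at about 25% in these data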;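 also: 0% = enzyme with DMSO only and 100% = wells lacking PAFAH1B3 protein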
PAFAH2 FP conf: PAFAH2 enzyme inhibitors, confirmation, biochemical, fluorescence polarization, human; AID 493030, 2011; inhibition, % at 3.39 µM; shares compounds with PAFAH2 FP inh; recombinant PAFAH2, FP-rhodamine activity probe; 65% of 2,300 active;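 active = mean inhibition over three repeats above a set limit taken from the earlier primary screen, cut at about 30% in these data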;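 also: inhibitor blocks binding of rhodamine activity probe so polarization falls; 0% = enzyme with DMSO and 100% = wells lacking PAFAH2 protein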
PAFAH1B3 confirm: PAFAH1B3 enzyme inhibitors, confirmation, biochemical, fluorescence polarization, human; AID 493032, 2011; inhibition, % at 3.39 µM; 30% of 390 active; recombinant PAFAH1B3, FP-Rh activity-based probe; shares compounds with PAFAH1B3 FP inh;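 active = average inhibition over triplicate runs above the hit cutoff set in the earlier primary screen, cut at about 25% in these data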;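 also: 0% = enzyme with DMSO and 100% = wells lacking PAFAH1B3 protein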
ARFGAP1 inh conf: ARFGAP1 inhibitor hit confirmation, biochemical, fluorescence polarization, triplicate; shares compounds with ARFGAP1 inhibitor; ARFGAP1-stimulated ARF1 GTP hydrolysis, GDP tracer FP; inhibition, % at 16.5 µM; 30% of 890 active; AID 651608, 2012;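 active = average inhibition over triplicates above the hit cutoff set in the earlier primary screen, cut at about 25% in these data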;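 also: 0% = Arfgap1 plus ARF1-GTP with DMSO and 100% = wells lacking Arfgap1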
* hit, by the source's call; nt = not tested or not shown.

SMILES	ASAP1 inh	PAFAH2 FP inh	ARFGAP1 inhibitor	PAFAH1B2 FP inh	pPAFAH FP inh	PAFAH1B3 FP inh	others
CN1CC[C@@]2(C)c3cc(O)ccc3N(C)[C@@H]12	14	3	7	13	nt	40*	PAFAH1B3 confirm=5
COc1cc2c(cc1OC)-c1c(OC)c(OC)cc3c1[C@H](C2)N(C)CC3	17	19	18	11	-1	34*	PAFAH1B3 confirm=9
COc1ccc(C(=O)NC(=S)N2C[C@H]3C[C@H](C2)c2cccc(=O)n2C3)cc1	3	4	34*	-1	6	-10	ARFGAP1 inh conf=7
O=C(COc1ccccc1F)N1CCN(CCN2C(=O)c3cccc4cccc(c34)C2=O)CC1	11	2	-2	2	3	28*	PAFAH1B3 confirm=5
Cc1ccc2c(c1)C1CN(C)CCC1N2C(=O)c1cn(-c2ccccc2)nc1-c1ccccc1 (stereo not drawn)	0	7	-7	-1	0	13
Cc1cc(C=C2C(=O)NC(=S)NC2=O)c(C)n1C1CCCC1	-4	34*	-2	12	10	10	PAFAH2 FP conf=15
COc1ccc([C@@H](O)[C@@H](N)c2ccccc2)cc1	-3	nt	1	nt	2	nt
O=C(N/N=C/c1c(O)n(CCC2=CCCCC2)c(=O)[nH]c1=O)c1ccccc1	-15	9	-6	12	10	4
CC(C)N1CCN(Cc2cccc([N+](=O)[O-])c2)CC1	10	117*	6	9	6	5	PAFAH2 FP conf=5
Cc1cc(OCC(=O)N2C[C@H]3C[C@@H](C2)c2cccc(=O)n2C3)c2c(C)cc(=O)oc2c1	7	38*	6	0	5	6	PAFAH2 FP conf=-3
O=C(NCCN1CCC2(CC1)C(=O)NCN2c1ccccc1)c1ccc(F)cc1	-12	nt	-16	nt	nt	nt
CCOC(=O)c1c(NS(=O)(=O)c2ccccc2)n(CCCOC)c2nc3ccccc3nc12	4	-2	34*	14	9	27*	PAFAH1B3 confirm=10;ARFGAP1 inh conf=-10
CN(C)Cc1c[nH]c2cc([N+](=O)[O-])ccc12	-9	0	-4	1	nt	7
CC12CCC3C(CCCC4CC(=O)CCC43C)C1CCC2O (stereo not drawn)	-14	2	-3	8	nt	8
C=CCN1C(=O)/C(=C/c2cc(C)n(-c3cccnc3)c2C)C(=O)NC1=S	-1	31*	-4	8	7	-1	PAFAH2 FP conf=10
O=C(O)CC1OCC=C2CN3CCC45C6=CC(=O)C(=O)C([N+](=O)[O-])=C6NC4C1C2CC35 (stereo not drawn)	nt	9	nt	10	5	72*	PAFAH1B3 confirm=9
CCCCCn1c(NC(=O)c2ccco2)c(C(=O)OCC)c2nc3ccccc3nc21	nt	3	nt	23	8	55*	PAFAH1B3 confirm=50*
O=C1NCN(c2ccccc2)C12CCN(C(c1nnnn1C1CCCC1)C1CC1)CC2 (stereo not drawn)	-6	nt	4	nt	nt	nt
Cn1cc(C(=O)OCC(=O)N2CCCCC2)c2ccccc21	11	1	23	5	-7	5
Cc1cc(OC(C)C(=O)NCc2ccncc2)c2c3c(c(=O)oc2c1)CCCC3 (stereo not drawn)	4	2	-1	2	1	-3
O=C(NCCO)c1nsnc1NCCCl	-6	-5	2	2	1	7
COC(=O)C1=C(c2cc3ccccc3o2)C[C@@H]2CC[C@H]1N2C(=O)NC(C)C	7	2	-4	4	5	4
COC(C)(C)CCCC(C)C/C=C/C(C)=C/C(=O)OC(C)C (stereo not drawn)	2	4	-5	0	-1	6
C=CC1CN2CCC1CC2C(OC(C)=O)c1ccnc2ccc(OC)cc12 (stereo not drawn)	1	1	7	8	2	7
c1cncc(C2Nc3cccc4cccc(c34)N2)c1	8	-1	-2	2	8	36*	PAFAH1B3 confirm=12
SMILES	ASAP1 inh	PAFAH2 FP inh	ARFGAP1 inhibitor	PAFAH1B2 FP inh	pPAFAH FP inh	PAFAH1B3 FP inh	others
Cc1cc(/C=C2\C(=O)NC(=O)N(Cc3ccccc3Cl)C2=O)c(C)n1-c1ccc(C(=O)O)cc1	10	34*	7	5	11	-1	PAFAH2 FP conf=24
CC(C)(C)n1cccc1/C=C1\C(=O)NC(=O)N(c2ccccc2)C1=O	5	50*	-7	9	2	-2	PAFAH2 FP conf=44*
Cc1ccc(S(=O)(=O)Cc2ccc(C(=O)N3CCC4(CC3)OCCO4)o2)cc1	10	11	3	5	0	5
Nc1c(C(=O)NC2CCCC2)c2nc3ccccc3nc2n1CC1CCCO1 (stereo not drawn)	6	7	13	2	17	26*	PAFAH1B3 confirm=15
ClCCOCOCCCl	-2	5	-3	2	1	6
Cn1cc(/C=C2\C(=O)NC(=O)N(c3ccccc3)C2=O)c2ccccc21	4	39*	5	5	-1	7	PAFAH2 FP conf=36*
CN1CC2([N+](=O)[O-])CC=C(Cl)C([N+](=O)[O-])(C1)C2 (stereo not drawn)	2	2	-3	1	-1	8
Cc1ccc(-n2cc(CNC(C)Cc3cnccn3)c(-c3cccc(C)c3)n2)cc1 (stereo not drawn)	4	-7	15	-2	1	8
